An excerpt weighted towards active compounds, which were near 2% of everything screened.
DNMT1 block: DNMT1 (human) enzyme inhibition; P26358; DNMT1 molecular beacon, Hinp1I cleavage, fluorescence; inhibition (reported as % activation of signal), % at 10 µM; 0.83% of 360,000 active; in the data active = inhibition above about 50%
STEP block: blocks human striatal-enriched tyrosine phosphatase. recombinant STEP, OMFP fluorogenic substrate, fluorescence. inhibition, % at 20 µM. 0.25% of 360,000 active. AID 588621;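 active = inhibition at 20 µM, scaled per plate between control wells, above about 37%, limit read from the data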;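 also: 0% = DMSO with enzyme and substrate and 100% = substrate only without enzyme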
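material = STEP tyrosine phosphatase | reagent = fluorogenic phosphatase substrate OMFP at 25 µM final | doses = single compound dose of 20 µM, 1% DMSO final | schedule = 20 min reaction, room temperature, in the dark | measured by = fluorescence, 480/540 nm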
Rpn11 inh: blocks the human proteasome subunit Rpn11; O00487; human 26S proteasome, Ub4-pepOG fluorescence polarization; 20S core pre-blocked with epoxomicin; inhibition, % at 20 µM; 0.59% of 360,000 active; AID 588493;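 active = inhibition at 20 µM, scaled to each plate's controls, above about 33%, limit read from the data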
LMPTP inh: blocks human LMPTP phosphatase. P24666. recombinant LMPTP-A, OMFP fluorogenic substrate, fluorescence intensity. inhibition, % at 20 µM. 0.22% of 360,000 active;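 active = compounds that cut the enzyme signal by at least half of the control window in the single-dose screen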;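 also: plate controls were DMSO wells with enzyme plus substrate for no effect and substrate without enzyme for full effect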
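Material: LMPTP-A; amount: 0.625 nM enzyme; doses: single 20 µM dose; times: reaction 50 min, room temperature, dark; technique: fluorescence intensity of OMFP turnover product; benchmarks: no-enzyme and uninhibited controls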
Scp-1 inhibitor: inhibitors of human Scp-1 phosphatase; Q9GZU7; Recombinant Scp1, phosphopeptide, malachite green phosphate absorbance; inhibition, % at 20 µM; 0.88% of 340,000 active;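 active = inhibition above about 50% at 20 µM, limit read from the data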;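 also: plate controls were DMSO wells with enzyme for no effect and wells lacking enzyme for full effect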
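Test system: SCP-1 catalytic domain; Buffer or medium: Acidic Tris acetate buffer with magnesium and detergent; Also added: Phosphorylated 17-residue peptide substrate; Compound: single 20 µM dose, 1% DMSO; Schedule: enzyme reaction 45 min at room temperature, colour 5 min, stabilisation 30 min; Signal: Phosphate-binding colour reagent, absorbance read at 630 nm.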
Rpn11 inh conf: confirmation of human proteasome Rpn11 inhibitors. shares compounds with Rpn11 inh. purified human 26S proteasome, Ub4-pepOG fluorescence polarization; proteasome pretreated with epoxomicin. inhibition, % at 20 µM. 29% of 1,900 active
MMP-2 counter: blocks human MMP-2, flagging nonselective RPN11 hits; 4% of 1,900 active; AID 602330; inhibition, % at 20 µM; recombinant MMP-2, FRET peptide cleavage fluorescence; shares compounds with Rpn11 inh;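 also: human MMP-2 activated beforehand with APMA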
Target sequence (P08253 whole entry, looked up): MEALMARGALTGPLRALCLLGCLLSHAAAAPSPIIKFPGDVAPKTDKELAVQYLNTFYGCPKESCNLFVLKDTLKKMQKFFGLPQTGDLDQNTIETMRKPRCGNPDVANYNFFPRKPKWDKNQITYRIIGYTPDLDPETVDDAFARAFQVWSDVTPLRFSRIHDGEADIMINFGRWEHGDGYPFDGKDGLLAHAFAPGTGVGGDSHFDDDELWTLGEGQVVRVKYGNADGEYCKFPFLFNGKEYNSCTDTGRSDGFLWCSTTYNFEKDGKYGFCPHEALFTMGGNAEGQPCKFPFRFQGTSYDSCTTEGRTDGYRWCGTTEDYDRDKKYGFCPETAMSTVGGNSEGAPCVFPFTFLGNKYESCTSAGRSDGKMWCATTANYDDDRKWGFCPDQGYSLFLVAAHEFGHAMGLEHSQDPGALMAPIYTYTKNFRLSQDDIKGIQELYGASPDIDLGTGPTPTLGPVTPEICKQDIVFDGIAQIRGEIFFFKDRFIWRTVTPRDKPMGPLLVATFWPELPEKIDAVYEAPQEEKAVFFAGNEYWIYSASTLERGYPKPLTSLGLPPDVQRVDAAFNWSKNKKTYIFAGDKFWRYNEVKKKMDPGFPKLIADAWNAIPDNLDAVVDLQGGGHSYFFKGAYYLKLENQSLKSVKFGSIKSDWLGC
Thrombin FP: counter-screen for RPN11 inhibitors: inhibition of bovine thrombin | shares compounds with Rpn11 inh | bovine thrombin cleavage of Ub4-pepOG, fluorescence polarization | inhibition, % at 20 µM | 13% of 1,900 active | AID 602333;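 active = mean inhibition at least 40% at 20 µM, or signal 3 deviations below plate average, so some actives read negative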;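 also: plate controls were thrombin with DMSO for no effect and buffer wells lacking thrombin for full effect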
Numbers without * were called inactive; / = no result shown; + = active, no number. Rule as the data show it, unless noted: active = inhibition above about 40%; inactive = the rest.

SMILES	DNMT1 block	STEP block	Rpn11 inh	LMPTP inh	Scp-1 inhibitor	Rpn11 inh conf	MMP-2 counter	Thrombin FP
COc1ccc(-n2c(N)c(C(=O)Nc3c(C)n(C)n(-c4ccccc4)c3=O)c3nc4ccccc4nc32)cc1	7.9	9.7	88.0*	12.8	8.2	7.4	-45.2	0.8
Cc1ccc(Cn2ncc3c(N4CCN(C)CC4)ncnc32)cc1	-3.9	1.0	2.2	-0.9	-6.1	/	/	/
CCCSc1nnc(NC(=O)c2sc3nc(-c4cccs4)ccc3c2N)s1	-17.6	-4.5	76.4*	0.8	-10.7	61.4*	-31.5	13.6
Cc1ccc(NC(=O)C(=O)NCCCN2CCCC2=O)cc1	0.8	-0.9	2.1	0.0	1.8	/	/	/
CN1CCC[C@H]1CCNc1ccc2c(=O)c3ccccc3n(C)c2c1	40.1	9.2	48.0*	45.8	-0.1	-8.8	5.5	-25.0
COc1ccc(-n2c(N)c(C(=O)NCC3CCCO3)c3nc4ccccc4nc32)c(OC)c1 (stereo unspecified)	-22.7	2.4	1.0	1.9	-2.7	/	/	/
CCOc1cc(/C=C2\SC(=S)N(Nc3ccccc3)C2=O)ccc1O	-12.3	-2.7	82.0*	3.5	-6.7	71.7*	23.7	79.3*
N#CC1(NC(=O)COC(=O)c2nccnc2N)CCCCC1	-1.1	-2.0	2.2	-0.8	1.0	/	/	/
O=C(NN1C(=O)/C(=C\c2ccc(O)c([N+](=O)[O-])c2)SC1=S)c1ccccc1Cl	0.0	14.0	52.5*	3.0	-2.7	69.7*	11.4	52.8*
Cc1[nH]n(-c2ccc(Cl)cc2)c(=O)c1C=NC12CN3CN(CN(C3)C1)C2	0.2	-1.7	2.4	-1.1	-2.6	/	/	/
CC(C)N1CCc2c(sc(NC(=O)c3nc4ccccc4s3)c2C(N)=O)C1	-7.0	9.8	61.2*	4.7	-8.6	22.2	4.8	10.4
COC(C#CCCN(C)C)(c1ccccc1)c1ccccc1	2.0	-0.9	-1.2	-1.5	-5.5	/	/	/
COc1ccc(Cn2c(C)nc3c(c2=O)c2nc4ccccc4nc2n3Cc2ccco2)cc1	96.1*	37.1	+	43.2	94.9*	26.9	4.3	-0.8
COc1cccc(/C=C2\Oc3ccc(O)cc3C2=O)c1O	1.3	5.3	43.6*	7.4	7.5	-6.0	-73.3	-13.5
CCCNC(=O)c1cc(C2CCCCN2C(=O)c2ccc(C(C)C)cc2)on1 (stereo unspecified)	4.3	-2.2	-2.9	-0.1	/	/	/	/
Cc1ccc(C)c(OCCn2cc(/C=C(/C#N)C(=O)NCC3CCCO3)c3ccccc32)c1 (stereo unspecified)	-7.2	-3.2	100.4*	5.1	-8.2	71.8*	-0.6	27.7
Cc1cc(/C=C(/C#N)c2nc3ccccc3[nH]2)c(C)n1-c1ccccc1C(=O)O	43.4	2.1	54.7*	2.3	47.2	74.9*	-3.2	50.8*
CCOc1ccc(CCN2C(=O)C(=O)N([C@@H](CC(C)C)CN3CCC[C@H]3CN3C(=O)C(=O)NC[C@@H]3CC(C)C)C[C@@H]2Cc2ccc(O)cc2)cc1	/	/	/	-0.7	/	/	/	/
CCCCN1C(=O)/C(=C2/Sc3ccccc3N2C)S/C1=N\c1ncn[nH]1	37.7	-1.2	66.5*	1.7	6.4	96.7*	-52.4	62.4*
CCOCCCNC(=O)N[C@@H](Cc1ccccc1)C(=O)OC	4.3	-6.5	57.6*	-3.3	6.3	-4.8	-3.9	-10.1
CC(=O)c1c(O)c(C)c(O)c2c1OC1=CC(=O)C(C(C)=O)C(=O)[C@@]12C (stereo partly specified)	16.9	-3.5	111.0*	-2.1	3.6	120.4*	-21.9	108.6*
O=C(COC(=O)c1cc2ccccc2cc1O)NC(=O)NCc1ccco1	-6.6	0.0	44.3*	1.3	-6.2	8.1	-14.2	2.6
CCCCCCCCCCOC(=O)Cn1c(COc2ccccc2)[n+](C)c2ccccc21	10.3	5.5	-4.3	-2.3	14.9	/	/	/
Cc1ccc2nc(/N=C(\N)NC(=O)N3c4ccccc4Sc4ccccc43)nc(C)c2c1	-4.3	-0.1	45.4*	5.7	17.4	-3.8	31.6	-14.4
O=C(O)c1cccc2c1Cc1cc(Cl)ccc1-2	6.0	0.6	-4.2	-3.6	-10.5	/	/	/
SMILES	DNMT1 block	STEP block	Rpn11 inh	LMPTP inh	Scp-1 inhibitor	Rpn11 inh conf	MMP-2 counter	Thrombin FP
CCNC(=S)Nc1ccccc1-c1ccccc1	-2.2	-2.9	-2.8	-1.4	-5.5	/	/	/
Cc1ccc(NC(=O)COC(=O)Cc2c[nH]c3ccccc23)cc1	2.4	0.0	3.9	1.6	/	/	/	/
O=C(COc1ccc(F)cc1)NN1C(=O)CSC1=S	0.4	-1.4	67.3*	-1.5	-0.8	-9.9	20.8	-13.0
c1ccc(NCCC2OCC3(CO2)COC(CCNc2ccccc2)OC3)cc1 (stereo unspecified)	-17.0	0.7	-2.2	-2.6	-10.5	/	/	/
COc1ccccc1Cc1c(-c2cccc(Br)c2)nc2ccc(Cl)cn12	24.3	-3.6	57.5*	0.0	/	60.2*	-8.1	39.3
CCCOc1cccc(C2C(C(=O)c3ccc(C)o3)=C(O)C(=O)N2c2nc(C)c(C(C)=O)s2)c1 (stereo unspecified)	0.1	8.3	50.1*	23.8	-2.2	9.5	-28.7	10.5
COc1ccccc1NC(=O)Nc1nc(CC(=O)Nc2cccc(F)c2)cs1	-7.1	-1.8	7.0	1.2	5.2	/	/	/
Cc1nn(-c2ccccc2)c(N2CCCC2)c1/C=C1\N=C(c2ccc(F)cc2)OC1=O	4.1	1.5	80.7*	3.9	-3.2	-15.9	-11.7	-20.3
CC(C)(C)c1ccc(C(=O)NC(=O)CSc2n[nH]c(N)n2)cc1	2.6	1.8	-5.9	-1.8	5.8	/	/	/
COCCCNC(=O)CSc1ccsc1[N+](=O)[O-]	0.2	1.3	-9.3	1.0	19.1	/	/	/
CCCCNc1c(CCc2ccccc2)nc2nc(C)cc(C)n12	/	/	/	-0.4	/	/	/	/
CC1(C)Oc2ccc(C(=O)NC3CCCC3)cc2N(CC(=O)N2CCOCC2)C1=O	3.9	-3.9	75.1*	-1.4	13.3	-11.6	-14.3	-17.2
COc1ccc(O)c(/C=N/NC(=O)c2ccc(OCc3cccc(Br)c3)cc2)c1	52.5*	32.6	53.9*	12.6	95.8*	55.5*	3.9	-10.7
COc1cccc(-c2nc(CN3CCN(C(=O)c4ccco4)CC3)c(C)o2)c1OC	-0.4	-2.9	-1.1	-2.3	/	/	/	/
CSc1nsc(/C=C/Nc2ccc(F)cc2F)c1C#N	-29.3	5.0	54.6*	0.8	-1.2	-19.6	-12.6	-20.7
CC(C)c1ccc(NC(=O)COc2nnc(-c3cccs3)c(-c3cccs3)n2)cc1	-9.5	1.5	32.4*	1.6	-13.5	14.8	18.4	-1.4

Source: PubChem BioAssay (Sanford-Burnham Center for Chemical Genomics)
